# Bioassay records: PubChem BioAssay, several laboratories
# NadD inh = inhibitors of S. aureus NadD, primary screen, biochemical, colorimetric, uHTS. Nicotinate-nucleotide adenylyltransferase NadD (Staphylococcus aureus N315). purified NadD enzyme, colorimetric absorbance read-out. inhibition, % at 20 µM. 360,000 tested, 0.78% active. AID 602399, 2012; in the data active means inhibition above about 26%
# SENP1 FRET inh = human SENP1 catalytic domain inhibitors, primary screen, biochemical, FRET, uHTS; Sentrin-specific protease 1 (Homo sapiens), Q9P0U3; recombinant SENP1 catalytic domain, CyPet-SUMO1-YPet FRET cleavage; inhibition, % at 10 µM; 360,000 tested, 0.21% active;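 active means inhibition at least 30% at 10 µM, raw YFP signal under a set limit, fluorescence ratio 0.5 to 1.5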;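 further: 0% = enzyme with DMSO and 100% = no enzyme wells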
#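 material = recombinant human SENP1 catalytic domain, His6-tagged | quantity = 20 pM enzyme | reagent = 25 nM SUMO1 FRET substrate | compound dosing = 10 µM single point, 0.5% DMSO | timing = 50 min enzyme reaction, room temperature, light-protected | detection = FRET, CFP and YFP emission | control set = no-enzyme low, enzyme-DMSO high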
# GRK2 aptamer HTS = compounds blocking aptamer binding on GRK2 – biochemical, human GRK2, bead flow cytometry, HTS, primary screen | Beta-adrenergic receptor kinase 1 (Homo sapiens), P25098 | FAM-aptamer displacement from GRK2 | inhibition of aptamer binding, % at 10 µM | 330,000 tested, 0.59% active;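 active means inhibition of aptamer binding above 40%, roughly 3 SD of noise, on plates passing a quality check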;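 further: median bead fluorescence of bound FAM aptamer so fluorescent compounds give negative values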
# B2AR ag = beta2AR agonists driving receptor internalization, primary screen, cell-based, FAP fluorogen, flow cytometry | 340,000 tested, 0.43% active | response, % (no concentration beside the values) | Am2.2-beta2AR cells | Beta-2 adrenergic receptor (Homo sapiens), P07550;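 active means response above a set limit, near 3 SD of response in nonfluorescent compounds, cut at about 42% in these data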
# Target sequence (P07550 whole entry, looked up): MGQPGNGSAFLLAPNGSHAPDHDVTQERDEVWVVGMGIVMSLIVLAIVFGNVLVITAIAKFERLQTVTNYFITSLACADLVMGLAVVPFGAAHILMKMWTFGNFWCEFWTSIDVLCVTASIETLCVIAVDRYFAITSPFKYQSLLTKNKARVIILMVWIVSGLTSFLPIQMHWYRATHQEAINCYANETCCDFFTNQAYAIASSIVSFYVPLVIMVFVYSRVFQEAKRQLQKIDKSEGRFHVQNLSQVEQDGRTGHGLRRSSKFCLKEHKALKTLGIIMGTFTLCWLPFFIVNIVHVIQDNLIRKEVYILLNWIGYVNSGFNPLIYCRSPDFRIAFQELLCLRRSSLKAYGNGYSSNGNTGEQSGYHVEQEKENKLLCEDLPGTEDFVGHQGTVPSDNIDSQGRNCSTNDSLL
# ABHD5 PLIN5 PPI = ABHD5-PLIN5 interaction inhibitors, primary screen, cell lysate, split luciferase complementation, luminescence | Perilipin-5 (Homo sapiens) + 1-acylglycerol-3-phosphate O-acyltransferase ABHD5 (Homo … | Split G. princeps luciferase complementation, 4 h | inhibition, % at 4 µM | 360,000 tested, 0.78% active;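 active means inhibition above the mean inhibition across every tested compound plus 3 SD, cut at about 22% in these data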;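 further: 0% = DMSO only wells and the 100% control is not disclosed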
# B2AR ag CP1 = beta2AR agonists via receptor internalization, confirmation, cell-based, FAP fluorogen, flow cytometry, single point, cherry pick 1. percent response (surface receptor), % at 10 µM. Am2.2-beta2AR cells, FAP surface receptor; active compounds read low. AID 540358, 2011. shares compounds with B2AR ag. 1,100 tested, 25% active;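 active means surface receptor percent response at or below 58%, roughly 3 SD from nonfluorescent compounds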
# FAP fluor counter = counter-screen for beta-2AR agonists: fluorescence in Am2.2 cells; shares compounds with B2AR ag; FAP fluorogen flow cytometry, fluorescence counterscreen; active compounds read low; calls only at 10 µM; 1,100 tested, under 10 active;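 active means percent response below a set limit in fluorescence channel 1 and below 50% in channel 8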
# Starred values were filed as active, the others as inactive; i = inactive; x = no result shown. Hits are enriched below; roughly 2.5% of the tested compounds scored in any of these assays.
SMILES,NadD inh,SENP1 FRET inh,GRK2 aptamer HTS,B2AR ag,ABHD5 PLIN5 PPI,B2AR ag CP1,FAP fluor counter
COc1ccc(N2Cc3ccc(C(=O)N/N=C\c4ccc(O)cc4O)cc3C2)cc1,x,x,2,x,x,x,x
C=CCn1c(SCC(=O)Nc2ccc(-c3nc4ccc(C)cc4s3)cc2)nnc1-c1ccncc1,7,-65,0,58*,7,104,i
COC(=O)CSc1nnc(-c2ccc(S(=O)(=O)N3CCCC3)cc2)o1,-1,1,0,16,10,x,x
N#Cc1ccc(C(=O)Nc2cc(S(=O)(=O)Nc3ccc(Cl)cc3)ccc2N2CCCCC2)cc1,23,10,0,44*,-7,103,i
CC(=O)Nc1cc(C(=O)OC(C(=O)c2ccccc2)c2ccccc2)ccc1C (stereo not drawn),-6,2,3,121*,4,22*,i
O=C(CCCCCn1c(=O)[nH]c2ccsc2c1=O)NCc1cccs1,-2,-1,0,4,-4,x,x
CC(C(=O)N1CCc2ccccc21)N1CCN(c2cccc(C(F)(F)F)c2)CC1 (stereo not drawn),2,-1,0,8,-3,x,x
NC(=O)c1ccc(NC(=O)CCN2C(=O)c3ccccc3C2=O)cc1,-5,2,0,-4,8,x,x
CCCCCCCCCn1c2c(c(=N)c3c1CCC3)CCCC2,12,-1,x,80*,11,103,i
[N-]=[N+]=NC1CC(CO)OC1n1ccc(=O)[nH]c1=O (stereo not drawn),-4,1,0,-3,3,x,x
O=C1OCCC1=COCCCCCOC=C1CCOC1=O,3,1,x,x,-5,x,x
COc1ccc(CCC(=O)N2CCN(S(=O)(=O)c3ccc(OC(F)(F)F)cc3)CC2)cc1,-4,2,3,-3,-6,x,x
Cc1ccc2c(c1)C1CN(C)CCC1N2C(=O)c1ccccc1NS(=O)(=O)c1cccc(C(F)(F)F)c1 (stereo not drawn),-2,-3,0,67*,15,104,i
Cc1cccc(-c2ccc3c(c2)C2CC3CCN2)c1 (stereo not drawn),9,-1,x,5,3,x,x
O=C(Nc1ccc2nc(-c3cccs3)c(-c3cccs3)nc2c1)N1CCOCC1,-11,-24,11,59*,4,20*,i
COc1ccc(Cl)cc1NC(=O)C/C(C)=N/NC(=O)C(=O)NCc1ccccc1,3,-1,0,1,6,x,x
Cc1ccc(NC(=O)C(C)OC(=O)c2ccc(Cl)nc2)cc1S(=O)(=O)N1CCOCC1 (stereo not drawn),7,-5,18,4,-4,x,x
COc1ccc(NC(=O)c2cccnn2)cc1,-3,0,13,0,-9,x,x
CN(C)CCNc1ncnc2c1sc1nc(N3CCCC3)c3c(c12)CC(C)(C)OC3,-11,-15,0,72*,3,35*,i
COc1ccc(OC)c(NC(=O)C2COc3ccccc3O2)c1 (stereo not drawn),2,1,2,0,-8,x,x
O=C(c1ccc(OC2CCN(Cc3ccccc3OC(F)F)CC2)cc1)N1CCCC1,0,-3,0,-1,3,x,x
Cn1cccc1/C=C1\SC(=Nc2ccccc2)NC1=O,-5,-85,0,13,5,x,x
O=S(=O)(c1ccc2ccccc2c1)N1CCOCC1,-2,1,1,0,-5,x,x
CCn1ccnc1CN(C)C(=O)C1CCC(=O)N(Cc2cccc(C(F)(F)F)c2)C1 (stereo not drawn),-5,-2,4,5,-3,x,x
OC(CNCc1ccccc1)c1ccccc1 (stereo not drawn),-3,-1,0,-5,-4,110,i
SMILES,NadD inh,SENP1 FRET inh,GRK2 aptamer HTS,B2AR ag,ABHD5 PLIN5 PPI,B2AR ag CP1,FAP fluor counter
COc1ccccc1C(=O)Nc1ccc2c(c1)nc(CN1CCN(C(C)=O)CC1)n2C,0,-13,0,53*,0,113,i
Nn1cnc2scc(-c3ccco3)c2c1=O,1,-1,1,9,4,x,x
COc1ccc(CNCCC(c2ccc(F)cc2)c2ccc(OC)cc2)cc1 (stereo not drawn),-3,1,0,35,13,88,i
C=CCSC1=C(C#N)C(c2ccccc2OC)CC(=O)N1 (stereo not drawn),-3,3,1,1,-19,x,x
C=CCc1c(C)nc(-c2ccccc2)nc1N/N=C(\C)c1ccccc1,-2,-2,0,3,-7,x,x
Oc1c(Cl)cc(Cl)cc1/C=N/c1nccs1,6,-24,0,7,-1,x,x
CC1CC(C)(C)CC2(C1)NC(=O)N(CC(=O)N1CCN(S(=O)(=O)c3ccc(F)c(F)c3F)CC1)C2=O (stereo not drawn),9,3,x,5,2,x,x
CC(C)(C)Cc1c(-c2ccc(F)cc2)nc2ccc(Cl)cn12,6,-3,x,x,-15,x,x
COc1ccc(C(=O)NCCCNC(=O)c2cccnc2)cc1Br,1,-1,4,-7,-1,x,x
Cc1ccc(OCC(=O)Nc2ccc3c(c2)nc(CCN2CCN(C)CC2)n3C)cc1,-6,-2,0,1,-11,94,i
c1ccc(-c2nccc(-c3ccc(-n4cnc5ccccc54)cc3)n2)cc1,-3,1,0,71*,-5,96,i
O=S(=O)(c1ccc(Br)cc1)c1nc(-c2ccco2)oc1NCCCn1ccnc1,10,1,x,-12,4,x,x
COC(=O)c1ccc2nc(C3CCCCC3)c(Cc3ccc(C)cc3)n2c1,2,-40,x,x,-1,x,x
O=CN1CCN(C(=O)c2cccc([N+](=O)[O-])c2)CC1,-4,0,x,9,3,x,x
c1ccc(CNc2nc(N3CCN(Cc4ccccc4)CC3)nc3ccccc23)cc1,9,4,0,16,16,98,i
CC(C)[C@H](NC(=O)c1ccccc1F)C(=O)NC1CCCCCCC1,-1,-1,0,8,4,x,x
